Experimental data pooled from the literature.
Lines come from different studies, so protocols differ.
Target: Serine/threonine-protein kinase SIK3 (SIK3, Homo sapiens, UniProt Q9Y2K2)

Compound	test	conditions	remaining binding [%]
O=C(c1ccc(Nc2ncc(Cl)c(-c3cc4ccccc4s3)n2)cc1)N1CCC(N2CCCC2)CC1	binding, competition with immobilised ligand	1 µM	98
O=C(NCCCC1CCCCC1)c1ccc(CNC(=O)c2cnn(-c3ccccc3)c2C(F)(F)F)cc1	cell-free assay, competition with immobilised ligand	0.1 µM	76
CN(CCCC(F)(F)F)c1nccc(-c2cnn3ncccc23)n1	binding	1 µM	100
O=C(c1ccc(Nc2nccc(-c3cc4ccccc4s3)n2)cc1)N1CCC(N2CCCC2)CC1	binding, competition with immobilised ligand	1 µM	65
CN(C)C(=O)Cn1cc(-c2nc(C3(c4ccc(-c5cnc(N)nc5)cc4)CC3)no2)cn1	cell-free assay, competition with immobilised ligand	1 µM	100
CCN1CCN(Cc2ccc(C(=O)Nc3ccc(C)c(Oc4ccc5c(c4)CC(=O)N5)c3)cc2C(F)(F)F)CC1	binding, competition with immobilised ligand	1 µM	100
COc1cnc(Nc2cccc(S(N)(=O)=O)c2)nc1N1CCN(c2ccccc2)CC1	binding, competition with immobilised ligand	1 µM	84
CC1CCCN1c1nccc(-c2cnn3ncccc23)n1 (centres unmarked)	binding	1 µM	94
Nc1ncc2c(n1)-c1c([nH]c3ccc(C#CC4CC4)cc13)CCCC2	binding, competition with immobilised ligand	1 µM	100
N[C@H]1CCN(c2nccc(-c3cnn4ncccc34)n2)C1	binding	1 µM	100
Cc1cc(C)c(-n2ccn3nc(-c4cccnc4)cc23)cc1NC(=O)c1cc(C#N)cc(S(F)(F)(F)(F)F)c1	cell-free assay, competition with immobilised ligand	0.1 µM	75.3
Cc1cnc(Nc2ccc(C(=O)N3CCC(N4CCCC4)CC3)cc2)nc1-c1cc2ccccc2s1	binding, competition with immobilised ligand	1 µM	61
O=C(Nc1ccc(Oc2ccc(F)cc2)cc1)N1CCc2ncccc2[C@H]1c1ccc(F)cc1	cell-free assay, competition with immobilised ligand	1 µM	100
COc1cnc(Nc2cccc(S(N)(=O)=O)c2)nc1N1CCN(c2ccccc2)C(=O)C1	binding, competition with immobilised ligand	1 µM	90
F[C@@H]1CCN(c2nccc(-c3cnn4ncccc34)n2)C1	binding	1 µM	74
O=C(Nc1c[nH]nc1C(=O)NC1CCNCC1)c1cc(F)cc(F)c1	binding, competition with immobilised ligand	1 µM	66
C[C@H](c1ccc(F)cc1)N(Cc1cccc(C(=O)O)c1)C(=O)c1cnc2ccccc2c1	cell-free assay, competition with immobilised ligand	1 µM	80
CN(C)c1ncc(F)c(-c2cnn3ncccc23)n1	binding	1 µM	87
CCCCN(CCCC)C(=O)CN1C[C@H](c2cc(OC)c3c(c2)OCO3)[C@@H](C(=O)O)[C@@H]1CC(C)(C)CCC	cell-free assay, competition with immobilised ligand	1 µM	60.5
C[C@H]1CCN(c2nccc(-c3cnn4ncccc34)n2)C1	binding	1 µM	66
